Experimental findings from ChEMBL document CHEMBL3351720, “Design, synthesis and evaluation of benzoisothiazolones as selective inhibitors of PHOSPHO1” (Bioorg Med Chem Lett, 2014) are described below.

Data set [1] has as its target T1, Phosphoethanolamine/phosphocholine phosphatase (Homo sapiens, UniProt Q8TCT1).
T1 sequence (Q8TCT1 whole entry): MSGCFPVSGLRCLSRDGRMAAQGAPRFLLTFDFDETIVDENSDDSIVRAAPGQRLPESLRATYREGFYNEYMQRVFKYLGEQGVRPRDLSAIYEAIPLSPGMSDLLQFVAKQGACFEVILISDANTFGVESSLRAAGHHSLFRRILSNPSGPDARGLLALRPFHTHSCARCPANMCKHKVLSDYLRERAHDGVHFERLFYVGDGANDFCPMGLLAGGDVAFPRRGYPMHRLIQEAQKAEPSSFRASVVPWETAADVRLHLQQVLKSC
Nature of the data set: Inhibition of PHOSPHO1 phosphoethanolamine activity (unknown origin) assessed as amount of inorganic phosphate release after 30 mins.

In data set [2] the target is T2, Mannose-6-phosphate isomerase (Homo sapiens, UniProt P34949).
T2 sequence (P34949 whole entry): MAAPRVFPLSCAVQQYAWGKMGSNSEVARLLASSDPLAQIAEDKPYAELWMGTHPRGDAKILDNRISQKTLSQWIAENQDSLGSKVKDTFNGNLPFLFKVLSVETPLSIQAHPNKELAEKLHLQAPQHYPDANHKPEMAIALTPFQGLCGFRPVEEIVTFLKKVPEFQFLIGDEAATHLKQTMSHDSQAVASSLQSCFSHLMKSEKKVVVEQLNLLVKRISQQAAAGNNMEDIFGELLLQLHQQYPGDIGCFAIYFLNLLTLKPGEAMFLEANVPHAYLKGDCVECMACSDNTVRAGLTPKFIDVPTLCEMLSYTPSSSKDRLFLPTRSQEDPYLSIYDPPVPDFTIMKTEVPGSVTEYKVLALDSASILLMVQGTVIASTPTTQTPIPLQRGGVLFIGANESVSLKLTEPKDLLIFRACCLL
Nature of the data set: Inhibition of phosphomannose isomerase (unknown origin).

Data set [3] addresses T3, Phosphomannomutase 2 (Homo sapiens, UniProt O15305).
T3 sequence (O15305 whole entry): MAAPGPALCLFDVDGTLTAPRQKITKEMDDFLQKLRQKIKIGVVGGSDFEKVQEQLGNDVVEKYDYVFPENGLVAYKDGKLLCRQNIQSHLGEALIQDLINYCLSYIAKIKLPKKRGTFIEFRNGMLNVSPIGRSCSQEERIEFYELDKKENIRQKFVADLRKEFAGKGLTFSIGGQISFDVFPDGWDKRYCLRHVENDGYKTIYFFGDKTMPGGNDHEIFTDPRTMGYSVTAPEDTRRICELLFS
Briefly: Inhibition of PMM2 (unknown origin).

The nature of data set [4]: Aqueous solubility of the compound in pH 5 pION buffer by UV kinetic solubility method. In kind it is physicochemical. Put shortly: (§1)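 Kinetic solubility in pION's buffer at pH 5.0, 6.2 or 7.4, reported in µg/ml. Part of an in vitro ADME panel.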
Data set [5] in a line: Aqueous solubility of the compound in pH 6.2 pION buffer by UV kinetic solubility method. In kind it is physicochemical. Put shortly: as §1
A short description of data set [6]: Aqueous solubility of the compound in pH 7.4 pION buffer by UV kinetic solubility method. It is filed as physicochemical. Put shortly: as §1
Data set [7] can be described thus: Permeability of the compound at donor pH 5.0 and acceptor pH 7.4 by PAMPA. It is filed as ADME. Put shortly:
(§2)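 PAMPA with the acceptor compartment at pH 7.4 and the donor at pH 5.0, 6.2 or 7.4. Permeability reported as ×10^-6 cm/s. Part of an in vitro ADME panel.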
On the technique in general: In PAMPA a lipid-coated filter parts donor from acceptor wells.

Data set [8] is described as follows: Permeability of the compound at donor pH 6.2 and acceptor pH 7.4 by PAMPA. It is filed as ADME. Put shortly: as §2
Data set [9] is described as follows: Permeability of the compound at donor pH 7.4 and acceptor pH 7.4 by PAMPA. In kind it is ADME. Put shortly: as §2
A short description of data set [10]: Plasma protein binding in human at 10 uM by LC-MS analysis. It is filed as ADME, cell-free. The following applies: read-out: PPB (converted). Put shortly:
(§3)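 Read-out was % of compound bound in human or mouse plasma, each tested at 1 µM and 10 µM.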

A short description of data set [11]: Plasma protein binding in mouse at 1 uM by LC-MS analysis. As to conditions: read-out: PPB (converted). In kind it is ADME, cell-free. Put shortly: as §3
A short description of data set [12]: Plasma protein binding in mouse at 10 uM by LC-MS analysis. It is filed as ADME, cell-free. As to conditions: read-out: PPB (converted). Put shortly: as §3
Data set [13] is described as follows: Cytotoxicity against human Fa2N-4 cells after 24 hrs by ATP-lite 1-step assay. In kind it is cell-based. As to conditions: fa2n-4, 24 h, read-out: LC50 (the source's name).
A short description of data set [14]: Metabolic stability in human plasma assessed as compound remaining at 1 x pH7.4 PBS measured at 3 hrs by LC-MS/MS analysis. It is filed as ADME, cell-free. The following applies: pH 7.4, read-out: Stability. Put shortly:
(§4)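 Stability of each analogue was reported as % of compound remaining. For liver microsomes this was after 1 hr, with runs with and without NADPH. For plasma this was after 3 hrs in plasma mixed 1:1 with 1× PBS, pH 7.4. Both human and mouse matrices were used.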

The nature of data set [15]: Metabolic stability in human plasma assessed as compound remaining at 1:1 1 x pH7.4 PBS measured at 3 hrs by LC-MS/MS analysis. In kind it is ADME, cell-free. As to conditions: pH 7.4, read-out: Stability. Put shortly: as §4
A short description of data set [16]: Metabolic stability in mouse plasma assessed as compound remaining at 1 x pH7.4 PBS measured at 3 hrs by LC-MS/MS analysis. In kind it is ADME, cell-free. As to conditions: pH 7.4, read-out: Stability. Put shortly: as §4
Data set [17] in a line: Metabolic stability in mouse plasma assessed as compound remaining at 1:1 1 x pH7.4 PBS measured at 3 hrs by LC-MS/MS analysis. In kind it is ADME, cell-free. The following applies: pH 7.4, read-out: Stability. Put shortly:
as §4

A short description of data set [18]: Metabolic stability in human liver microsomes measured at 1 uM after 1 hr at pH 7.4 by LC-MS/MS analysis. As to conditions: read-out: Stability. It is filed as ADME. Put shortly: as §4
In general terms: Microsomes from liver hold many membrane-bound enzymes, among them those of drug oxidation.

The nature of data set [19]: Metabolic stability in mouse liver microsomes measured at 1 uM after 1 hr at pH 7.4 by LC-MS/MS analysis. In kind it is ADME. As to conditions: read-out: Stability. Put shortly:
as §4

A short description of data set [20]: Plasma protein binding in human at 1 uM by LC-MS analysis. It is filed as ADME, cell-free. As to conditions: read-out: PPB (converted). Put shortly:
as §3

The nature of data set [21]: Metabolic stability in human liver microsomes measured at 1 uM after 1 hr at pH 7.4 by LC-MS/MS analysis in absence of NADPH. The following applies: read-out: Stability. In kind it is ADME. Put shortly: as §4
A short description of data set [22]: Metabolic stability in mouse liver microsomes measured at 1 uM after 1 hr at pH 7.4 by LC-MS/MS analysis in absence of NADPH. It is filed as ADME. As to conditions: read-out: Stability. Put shortly:
as §4

One may read the IC50 as the midpoint of a concentration-inhibition curve. In general, kinetic solubility refers to solubility judged after dilution from a stock solution rather than from solid.

≈ marks a conversion by molar mass, not a printed value.

For `Cc1ccc(-n2sc3ccccc3c2=O)cc1`, the IC50 in data set [1] was 1.3 µM; in [2] it was 3.9 µM; in data set [3], > 30 µM.
As for `O=c1c2ccccc2sn1-c1cc(S(=O)(=O)N2CCOCC2)ccc1N1CCCC1`, the half-maximal inhibitory concentration (IC50) in [1] was 7.5 µM.
Regarding `CN(C)S(=O)(=O)c1cccc(-n2sc3ccccc3c2=O)c1`, the figures for the kinetic solubility in data set [4], in data set [5] and in data set [6] were 23.4 µg/mL (≈ 70 µM), 24.6 µg/mL (≈ 73.6 µM) and 23.8 µg/mL (≈ 71.2 µM), respectively. The permeability came out at 781 ×10⁻⁶ cm/s in data set [7], 817 ×10⁻⁶ cm/s in data set [8] and 777 ×10⁻⁶ cm/s in data set [9]. The fraction unbound at 10 µM was 0.435 in [10] and 0.659 in data set [12]. Moreover, the fraction unbound at 1 µM in data set [11] is 0.644. In data set [13], the CC50 is > 50 µM. Also, the remaining at 3 h came to 11.4% in data set [14], 32.3% in [15], 65.3% in data set [16] and 40% in data set [17]. Also, the values for the remaining at 1 h, 1 µM in data set [18] and in data set [19] were 72.4% and 100%, respectively.
As to `O=C(O)c1cccc(-n2sc3ccccc3c2=O)c1`, the solubility (kinetic) in data set [4], in [5] and in [6] was > 27 µg/mL each time. Further, the figures for the permeability in data set [7], in data set [8] and in data set [9] were 157 ×10⁻⁶ cm/s, 18 ×10⁻⁶ cm/s and < 4.4 ×10⁻⁶ cm/s, respectively. The fraction unbound at 10 µM in [10] is 0.406; in [12], 0.699. In addition, the fraction unbound at 1 µM in data set [11] was 0.812. Moreover, in data set [13], the CC50 is > 50 µM. For the same molecule, the remaining at 3 h in data set [14] amounted to 50.2%; in data set [15] it was 55.5%; in [16], 100%; in data set [17], 71.2%. Further, the remaining at 1 h, 1 µM in data set [18] and in data set [19] was 100% each time.
`COC(=O)c1cccc(-n2sc3ccccc3c2=O)c1` returned an IC50 in data set [3] of 12 µM. Further, the solubility (kinetic) in data set [4] is 12.6 µg/mL (≈ 44.2 µM); in data set [5], 18.9 µg/mL (≈ 66.2 µM); in [6], 20.8 µg/mL (≈ 72.9 µM). For the same molecule, the permeability in [7] came to 1294 ×10⁻⁶ cm/s; in [8], 1231 ×10⁻⁶ cm/s; in [9], 1300 ×10⁻⁶ cm/s. The values for the fraction unbound at 1 µM in [20] and in data set [11] were 0.588 and 0.52, respectively. Moreover, the fraction unbound at 10 µM in data set [10] is 0.427; in data set [12] it was 0.624. Moreover, the CC50 in [13] is > 50 µM. The remaining at 3 h was 15.4% in data set [14], 49.3% in data set [15], 59.6% in data set [16] and 55.2% in data set [17]. For the same molecule, the remaining at 1 h, 1 µM in data set [18] came to 72.4%; in [21], 31.5%; in [19], 45.9%; in data set [22] it was 44.6%.
For `O=c1c2ccccc2sn1-c1cc(S(=O)(=O)N2CCOCC2)ccc1N1CCOCC1`, the IC50 in data set [1] came out at 1.2 µM.
Molecule `Cc1ccc(-n2sc3ccccc3c2=O)cc1S(=O)(=O)N1CCCCC1` yielded an IC50 in data set [3] of 11 µM.
Consider `Cc1ccc(C)c(-n2sc3ccccc3c2=O)c1`, for which the IC50 was 4 µM in [1] and > 20 µM in [3].
With `O=c1c2ccccc2sn1-c1ccc(F)cc1`, the concentration for half-maximal inhibition (IC50) is 3.4 µM in [2] and > 20 µM in data set [3].
Turning to `O=c1c2ccccc2sn1-c1cccc(Cl)c1`, the IC50 in data set [3] was > 30 µM.
`Cc1cccc(-n2sc3ccccc3c2=O)c1`: the IC50 in data set [3] was > 20 µM.
As to `Cc1cccc(-n2sc3cc(F)ccc3c2=O)c1C`, the 50% inhibitory concentration (IC50) in [1] was 4.7 µM; in data set [2], 9.9 µM; in data set [3], > 20 µM.
As to `O=c1c2ccc(F)cc2sn1-c1ccccc1`, the concentration for half-maximal inhibition (IC50) in data set [1] was 0.79 µM; in [2] it was 1.3 µM; in [3], > 50 µM.
For `COc1ccc(-n2sc3cc(F)ccc3c2=O)cc1`, the IC50 in data set [1] is 6.7 µM; in [3], > 10 µM.
Molecule `O=c1c2ccccc2sn1-c1ccc(Cl)c(S(=O)(=O)N2CCOCC2)c1` gave an IC50 in data set [3] of 63 µM.
In the case of `CCN(CC)S(=O)(=O)c1cccc(-n2sc3ccccc3c2=O)c1`, the figures for the concentration for half-maximal inhibition (IC50) in data set [2] and in [3] were > 50 µM and > 100 µM, respectively.
Consider `CN(C)c1ccc(-n2sc3ccccc3c2=O)cc1`, for which the values for the IC50 in data set [2] and in data set [3] were 8.4 µM and > 30 µM, respectively.
Turning to `CCOC(=O)c1ccc(-n2sc3ccccc3c2=O)cc1`, the IC50 in data set [2] was 23 µM; in data set [3] it was > 50 µM.
On to `Cc1ccc(C)c(-n2sc3cc(F)ccc3c2=O)c1`, for which, in [1], the IC50 worked out at 3.3 µM.
Take `O=c1c2ccccc2sn1-c1ccc(F)c(Cl)c1`: the values for the half-maximal inhibitory concentration (IC50) in data set [2] and in data set [3] were > 50 µM and > 100 µM, respectively.
Consider `O=c1c2ccc(F)cc2sn1-c1ccc(F)cc1`, for which the half-maximal inhibitory concentration (IC50) in data set [1] is > 10 µM; in data set [2] it was 3.6 µM; in data set [3], > 50 µM.
